As a reminder, the Ki is the dissociation constant of the complex between target and ligand, obtained from inhibition or displacement. The Hill slope is the slope factor of the fitted curve. What is called IC50 is the concentration that gives 50% inhibition. The term inhibition denotes the relative decrease from the control value, in per cent. The Kd is the equilibrium constant for the complex coming apart. As usually defined, the koff is the first-order rate constant of dissociation. Lower therefore signals slow dissociation.

The values that follow come from PMC5161541 (Nuclear medicine and biology, 2016).

In series [1] the target is T1, σ1 receptors (Mus musculus, UniProt O55242). The series is described as follows: Competition binding against [3H]-PTZ in mouse brain membranes.
Series [2] has as its target T2, σ2 receptors (Mus musculus, UniProt Q8VD00).
T2 sequence (Q8VD00 1-176): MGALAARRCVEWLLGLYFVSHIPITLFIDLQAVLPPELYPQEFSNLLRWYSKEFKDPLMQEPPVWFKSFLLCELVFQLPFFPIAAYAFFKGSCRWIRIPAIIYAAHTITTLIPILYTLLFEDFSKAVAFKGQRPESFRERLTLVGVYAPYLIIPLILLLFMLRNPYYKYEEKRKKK
The series is described as follows: Competition binding against [3H]-DTG with PTZ mask in mouse brain membranes.

Another series deals with Mu (μ) opioid receptor (Cavia porcellus, UniProt A0ACM8Q262). Nature of the series: Secondary site spot test, [3H]-DAMGO. Format: binding, guinea pig.
The target in series [3] is Kappa (κ) opioid receptor (Cavia porcellus, UniProt P41144). The series is described as follows: Secondary site spot test, [3H]-U69593. The series is classed as binding, guinea pig.
In series [4] the target is Delta (δ) opioid receptor (Mus musculus, UniProt P32300). The series is described as follows: Secondary site spot test, [3H]-Naltrindole. The series is classed as binding.
The target in another series is SERT (Mus musculus, UniProt Q60857). The series is described as follows: Secondary site spot test, [3H]-Paroxetine. Format: binding.
A further series addresses NET (Mus musculus, UniProt O55192). Nature of the series: Secondary site spot test, [3H]-Nisoxetine. The series is classed as binding.
Another series has as its target DAT (Mus musculus, UniProt Q61327). The series is described as follows: Secondary site spot test, [125I]-RTI-121. The series is classed as binding.
Series [5] concerns the target sites labeled by [125I]-E-IA-BF-PIPZE (σ1 receptors) (Mus musculus, UniProt O55242). Format: binding.
Series [6] has as its target T1, σ1 receptors. Nature of the series: Regional brain distribution with blocking pretreatments. Format: in vivo, CD-1 mouse. As to conditions: 2.5 μmol / kg i.v., 60 min, nine regions.
Series [7] deals with T1, σ1 receptors. The series is described as follows: In vivo specific binding and blocking by pretreatment with σ receptor ligands.
Series [8] addresses T1, σ1 receptors. As to conditions: cited from earlier work.
Series [9] concerns the target T2, σ2 receptors. As to conditions: read-out: Sigma-2, Ki; cited from earlier work.
The test system of series [10] is (−)-cocaine induced locomotor hyperactivity. As to conditions: cited from earlier work.
Series [11] deals with cannabinoid receptor type 2 (CB2). As to conditions: cited from earlier work.
Series [12] concerns the target T1, σ1 receptors. Format: binding. As to conditions: 0.16 nM radioligand, 37 °C.
The target in series [13] is T1, σ1 receptors. Nature of the series: "Hot" saturation binding in mouse brain membranes. The gist of the method: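 "Hot" saturation: mouse brain membranes incubated with increasing radioligand concentrations until steady-state binding. Non-specific binding determined in parallel at each concentration with a competing non-radioactive ligand. Specific binding fitted by nonlinear regression to the one-site mass-action equation to give Kd and Bmax. Bound/Free expressed as (fmol/mg protein)/nM for the Scatchard plot. Single experiment.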

The nature of series [14]: Lipophilicity, shake-flask n-octanol / buffer pH 7.4. The series is classed as physicochemical. An outline of the steps: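 Shake-flask method: radiolabeled test compound partitioned between equal volumes of n-octanol and aqueous buffer pH 7.4, each presaturated with the other. Vortexed, then centrifuged. Each layer sampled in duplicate or triplicate and counted. Counts normalized per g or per mL, and the concentration ratio converted to Log D7.4.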

Series [15] can be described thus: TCA protein precipitation assay of plasma protein binding. Format: in vitro ADME, mouse. As to conditions: for Protein Binding: mouse plasma, 37 °C, 30 min, TCA precipitation, n = 9. The gist of the method: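 Radioiodinated test compound incubated in commercial mouse plasma at 37 °C for 30 min. Proteins then precipitated with cold 10% TCA / 5% HCl to measure protein-bound radioactivity.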

Series [16] is described as follows: Temporal biodistribution after i.v. radioligand in CD-1 mice. Format: in vivo, CD-1 mouse. The gist of the method: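 Radioligand given i.v. to male CD-1 mice, with tissues sampled from 5 min to 24 h. Uptake expressed as %ID/g. Clearance half-lives from heart and lung obtained by monoexponential decay fitting.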
Series [17] is described as follows: Radiometabolite analysis of tissue extracts and urine by HPLC. Format: in vivo, CD-1 mouse. As to conditions: for Radiometabolites Whole Brain, 60 min: mouse, in vivo. An outline of the steps: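 Organs from i.v.-dosed mice, given more radioactivity than in pharmacokinetic studies, counted and homogenized in methanol/acetonitrile/water containing DTG (100 μM). Homogenates centrifuged, with a radioactivity balance taken for extracts and pellets. Extracts diluted with water and filtered (0.45 μm) for radio-HPLC. Urine only diluted with mobile phase and filtered.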

Series [18] concerns the target T1, σ1 receptors. Nature of the series: Calculated binding potential. As to conditions: single trial, protein assumed 5% of brain tissue. An outline of the steps: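 The Scatchard Y-intercept, as Bound/Free in (fmol/mg protein)/nM from the in vitro mouse brain membrane saturation experiment, was converted to tissue-concentration units assuming protein is 5% of brain tissue. This gave binding potential for a single trial.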

The mark [19] stands for this setting: listed as [^125I]-E-IA-BF-PIPZE.
Setting [20] is: 15 min, defined by BD1063 5 μmol / kg i.v.

Read-outs that look alike come from different tables or passages of the source. A value given as a limit tells only on which side of the number the result lay.

Chain of sites labeled by [125I]-E-IA-BF-PIPZE (σ1 receptors) (O55242 whole entry): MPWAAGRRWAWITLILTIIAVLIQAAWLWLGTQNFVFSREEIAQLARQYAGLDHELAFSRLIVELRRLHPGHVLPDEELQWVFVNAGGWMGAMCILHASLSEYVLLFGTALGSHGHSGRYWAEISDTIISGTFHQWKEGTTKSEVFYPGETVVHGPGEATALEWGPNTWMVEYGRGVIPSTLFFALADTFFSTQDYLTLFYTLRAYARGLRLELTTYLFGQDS
T1 sequence (O55242 whole entry): as above
Chain of DAT (Q61327 whole entry): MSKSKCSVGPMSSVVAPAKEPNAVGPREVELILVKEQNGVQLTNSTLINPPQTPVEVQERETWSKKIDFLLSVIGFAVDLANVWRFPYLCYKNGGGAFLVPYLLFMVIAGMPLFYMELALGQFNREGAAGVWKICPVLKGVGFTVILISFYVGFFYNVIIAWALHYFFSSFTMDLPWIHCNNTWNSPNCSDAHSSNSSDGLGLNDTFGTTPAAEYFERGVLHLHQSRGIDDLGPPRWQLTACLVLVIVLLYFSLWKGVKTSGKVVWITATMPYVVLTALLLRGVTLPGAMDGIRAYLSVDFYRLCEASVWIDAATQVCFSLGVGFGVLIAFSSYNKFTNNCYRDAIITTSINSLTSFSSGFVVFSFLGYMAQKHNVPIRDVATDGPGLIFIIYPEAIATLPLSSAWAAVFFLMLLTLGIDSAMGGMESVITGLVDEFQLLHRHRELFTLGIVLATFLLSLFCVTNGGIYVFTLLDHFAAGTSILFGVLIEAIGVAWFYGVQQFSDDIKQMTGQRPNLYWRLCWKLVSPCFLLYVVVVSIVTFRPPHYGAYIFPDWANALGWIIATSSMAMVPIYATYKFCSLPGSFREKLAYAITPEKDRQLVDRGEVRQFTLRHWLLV
Chain of Delta (δ) opioid receptor (P32300 whole entry): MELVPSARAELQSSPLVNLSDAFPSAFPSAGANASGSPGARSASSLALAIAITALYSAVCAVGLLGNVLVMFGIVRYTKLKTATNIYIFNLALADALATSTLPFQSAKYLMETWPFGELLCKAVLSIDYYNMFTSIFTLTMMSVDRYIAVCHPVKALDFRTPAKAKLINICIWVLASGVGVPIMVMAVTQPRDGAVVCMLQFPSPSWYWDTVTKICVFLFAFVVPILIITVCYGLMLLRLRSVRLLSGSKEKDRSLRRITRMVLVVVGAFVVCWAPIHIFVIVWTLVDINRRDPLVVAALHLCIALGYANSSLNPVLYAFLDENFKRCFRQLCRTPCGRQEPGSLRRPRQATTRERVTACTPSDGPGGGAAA
Chain of Kappa (κ) opioid receptor (P41144 whole entry): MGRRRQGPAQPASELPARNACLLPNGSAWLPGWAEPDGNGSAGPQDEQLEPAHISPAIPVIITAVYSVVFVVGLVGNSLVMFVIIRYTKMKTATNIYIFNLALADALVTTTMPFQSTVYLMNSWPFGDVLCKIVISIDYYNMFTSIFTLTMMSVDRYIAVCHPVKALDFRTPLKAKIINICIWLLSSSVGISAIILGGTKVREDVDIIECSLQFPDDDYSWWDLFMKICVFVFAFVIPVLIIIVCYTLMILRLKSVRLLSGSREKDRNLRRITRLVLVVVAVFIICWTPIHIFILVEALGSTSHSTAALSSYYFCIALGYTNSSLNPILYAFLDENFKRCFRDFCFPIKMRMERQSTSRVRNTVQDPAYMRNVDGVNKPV
Chain of NET (O55192 whole entry): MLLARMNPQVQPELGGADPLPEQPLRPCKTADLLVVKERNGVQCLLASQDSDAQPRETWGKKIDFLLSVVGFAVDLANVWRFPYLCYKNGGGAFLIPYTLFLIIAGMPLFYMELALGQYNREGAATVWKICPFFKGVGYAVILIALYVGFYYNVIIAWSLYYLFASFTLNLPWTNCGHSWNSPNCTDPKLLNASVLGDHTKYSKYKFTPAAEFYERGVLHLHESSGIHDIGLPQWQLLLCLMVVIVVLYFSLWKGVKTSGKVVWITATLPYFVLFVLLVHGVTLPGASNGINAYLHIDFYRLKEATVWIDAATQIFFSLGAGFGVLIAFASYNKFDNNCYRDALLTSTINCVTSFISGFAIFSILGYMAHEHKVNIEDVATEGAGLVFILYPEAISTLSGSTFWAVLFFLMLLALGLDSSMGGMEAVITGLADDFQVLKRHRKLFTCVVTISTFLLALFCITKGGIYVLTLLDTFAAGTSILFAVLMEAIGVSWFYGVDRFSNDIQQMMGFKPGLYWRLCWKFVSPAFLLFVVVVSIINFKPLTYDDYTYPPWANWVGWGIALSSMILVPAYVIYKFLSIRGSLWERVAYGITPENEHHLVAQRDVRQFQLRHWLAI
Chain of Mu (μ) opioid receptor (A0ACM8Q262 1-400): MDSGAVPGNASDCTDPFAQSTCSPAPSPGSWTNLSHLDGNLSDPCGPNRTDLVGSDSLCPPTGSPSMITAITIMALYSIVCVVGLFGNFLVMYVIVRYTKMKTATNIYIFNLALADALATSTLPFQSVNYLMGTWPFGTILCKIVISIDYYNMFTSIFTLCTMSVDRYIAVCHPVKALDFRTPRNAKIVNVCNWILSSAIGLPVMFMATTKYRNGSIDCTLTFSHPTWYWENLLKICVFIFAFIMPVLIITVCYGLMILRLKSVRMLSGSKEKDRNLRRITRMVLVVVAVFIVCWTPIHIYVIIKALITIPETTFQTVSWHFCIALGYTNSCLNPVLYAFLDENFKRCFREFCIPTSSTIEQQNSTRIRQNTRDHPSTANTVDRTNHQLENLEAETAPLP
Chain of SERT (Q60857 whole entry): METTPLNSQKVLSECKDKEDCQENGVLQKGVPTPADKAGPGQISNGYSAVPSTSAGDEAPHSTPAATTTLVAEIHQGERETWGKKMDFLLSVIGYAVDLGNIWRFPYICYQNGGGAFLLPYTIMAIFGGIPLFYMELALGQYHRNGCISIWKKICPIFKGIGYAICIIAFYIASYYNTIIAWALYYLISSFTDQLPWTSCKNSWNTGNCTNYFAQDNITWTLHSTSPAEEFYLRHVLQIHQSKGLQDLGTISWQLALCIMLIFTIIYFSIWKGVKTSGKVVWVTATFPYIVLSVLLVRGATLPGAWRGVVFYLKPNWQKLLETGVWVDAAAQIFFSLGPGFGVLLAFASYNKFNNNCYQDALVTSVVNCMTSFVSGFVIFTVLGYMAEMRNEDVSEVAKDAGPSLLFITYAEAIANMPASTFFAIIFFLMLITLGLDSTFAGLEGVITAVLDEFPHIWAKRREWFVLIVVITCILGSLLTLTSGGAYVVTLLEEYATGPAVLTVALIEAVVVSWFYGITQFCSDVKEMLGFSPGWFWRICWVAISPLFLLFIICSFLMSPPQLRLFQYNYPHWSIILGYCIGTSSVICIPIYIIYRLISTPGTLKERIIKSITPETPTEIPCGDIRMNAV

As to `I/C=C/CN1CCN(CCc2ccc3c(c2)CCO3)CC1` [E-IA-BF-PE-PIPZE, (E)-1-(2-(2,3-dihydrobenzofuran-5-yl)ethyl)-4-(iodoallyl)piperazine], the Ki was determined as 0.43 ± 0.03 nM at σ1 receptors [1], 74.5 ± 4.44 nM at σ2 receptors [2] and 1.1 ± 0.1 nM in series [5]. This compound also displayed a Hill slope at σ1 receptors [1] ([3H]-PTZ competition) of −1.23 ± 0.04. Besides, at σ1 receptors [1] (σ2 Ki / σ1 Ki), the “Selectivity: σ2/σ1 (Ki ratio)” value is reported as 173. The IC50 at Mu (μ) opioid receptor (read-out: IC50 Mu, [3H]-DAMGO 0.6 nM, guinea pig membranes) was more than 5000 nM; in [3] it was more than 5000 nM; in series [4], more than 5000 nM; against SERT, more than 10000 nM; against NET it was more than 10000 nM; on DAT, more than 10000 nM. The IC50 in [5] amounted to 1.7 ± 0.2 nM. Also, the inhibition at 5 µM is not above 50% at Mu (μ) opioid receptor (read-out: inhibition of specific radioligand binding, μ); not above 50% in series [3] (read-out: inhibition of specific radioligand binding, κ); not above 50% in [4] (read-out: inhibition of specific radioligand binding, δ). For the same compound, the inhibition at 10 µM at SERT (read-out: inhibition of specific radioligand binding, SERT) is not above 50%; on NET (read-out: inhibition of specific radioligand binding, NET), not above 50%; on DAT (read-out: inhibition of specific radioligand binding, DAT), not above 50%. For the same compound, the “Hill (nH)” value in series [5] (means ± SEM (n = 3 – 6)) is reported as 1.0 ± 0.1. Also, on σ1 receptors [6], the “reduction of radioligand uptake across brain regions” value is “over 92%”. For the same compound, the “adverse effects or abnormal behaviors” value at σ1 receptors [7] (2.5 μmol / kg i.v., mice) is given as “No adverse effects or abnormal behaviors”.

For the compound `COc1ccc(CCN2CCN(C/C=C/I)CC2)cc1OC` [E-IA-DM-PE-PIPZE, (E)-1-(2-(2,3-dimethoxy-5-yl)ethyl)-4-(iodoallyl)piperazine], on σ1 receptors [8], the “Selectivity: σ2/σ1” value is reported as 216. Moreover, the Ki on σ1 receptors [8] (read-out: Sigma-1, Ki) is 6.7 ± 0.9 nM; at σ2 receptors [9], 1450 ± 220 nM. Also, the “effect on (−)-cocaine induced locomotor hyperactivity” value in series [10] was “partially attenuates”.

Consider `CCCCCCC(C)(C)c1ccc([C@@H]2C[C@H](O)CC[C@H]2CCCO)c(O)c1` [[^3H]-CP55940], for which, in series [11], the Kd is 1.5 nM.

For `[125I]/C=C/CN1CCN(CCc2ccc3c(c2)CCO3)CC1` [[^125I]-E-IA-BF-PE-PIPZE, [^125I]-(E)-1-(2-(2,3-dihydrobenzofuran-5-yl)ethyl)-4-(iodoallyl)piperazine], at σ1 receptors [12], the kobs turned out to be 0.016 ± 0.002 min⁻¹ and the “time to steady-state binding” value is approximately 180 min. The same compound had a koff on σ1 receptors [12] (haloperidol-initiated dissociation) of 5.5e-05 ± 5e-06 s⁻¹. In addition, the “Bound / Free Y-intercept” value at σ1 receptors [13] ((fmol / mg protein) / nM, single experiment) turned out to be 1942. Also, the “fold higher affinity from rate constants compared to saturation binding” value at σ1 receptors [13] (Kd 0.042 nM vs […]) turned out to be 5.7 fold. Moreover, the “fold higher σ1 receptor affinity than [125I]-E-IA-DM-PE-PIPZE” value at σ1 receptors [13] (measured Kd, mouse brain membranes) is recorded as 16 fold. This compound displayed a Bmax at σ1 receptors [13] (mouse brain membranes, 37 °C, 180 min, four trials, listed as [^125I]-E-IA-BF-PIPZE) of 472 ± 13 fmol / mg protein. In series [14], the “fold higher lipophilicity than [125I]-E-IA-DM-PE-PIPZE” value is reported as 2.8 fold. Besides, the “Log D7.4” value in series [14] (n-octanol / buffer pH 7.4, n = 5) came to 2.69 ± 0.28. Besides, in series [15], the “increase of protein binding with respect to [125I]-E-IA-DM-PE-PIPZE” value was determined as 50% and the “Protein Binding” value was 71 ± 0.3%. The “Protein Binding” value in [15] (setting [19]) amounted to 71.2 ± 0.3%. Also, in series [16] (5 min), the blood level was 0.31 ± 0.03 %ID / g and the “radioactivity in the eye” value is on record as 2.01 ± 0.13 %ID / g. In series [16] (5 min, i.v., mean ± SD), this compound gave a brain uptake of 6.14 ± 0.94 %ID / g. The compound also showed a peak brain uptake in [16] (15 min, i.v., mean ± SD) of 6.56 ± 1.23 %ID / g. For the same compound, the brain uptake in series [16] (4 h) came to 4.48 ± 0.22 %ID / g. In [16] (24 h), this compound yielded a blood level of 0.08 ± 0.01 %ID / g and a brain uptake of 0.76 ± 0.091 %ID / g. The “clearance t½ from lung” value in series [16] (monoexponential decay, r^2 0.88) is 1.73 h. Besides, the “clearance t½ from heart” value in [16] (monoexponential decay, r^2 0.90) amounted to 1.98 h. Also, in series [16] (mouse, in vivo), the “initial whole brain uptake” value was more than 6 % injected dose / g; the “uptake in heart relative to brain, higher by” value turned out to be 50%; the “uptake in lung compared to brain” value was found to be 5 fold. Also, in [17] (60 min), the “extractable radioactivity, liver” value was determined as 80% and the “urinary radioactivity as polar metabolites” value came out at 99%. Also, the “radioactivity in brain tissue from intact radioligand” value in [17] (60 min, 100 μCi i.v.) is “About 99%”. In addition, in series [17], the “Radiometabolites Whole Brain, 60 min” value was 1%. In series [17] (setting [19]), the “Radiometabolites Whole Brain, 60 min” value came out at 1%. On σ1 receptors [18], the “Binding Potential (BP)” value is 97. Further, on σ1 receptors [7] (setting [20]), the “specific radioligand binding in brain” value is 75%, the “specific radioligand binding in heart” value was determined as 87%, the “specific radioligand binding in lung” value came to 87% and the “specific radioligand binding in muscle” value stood at 61%. Further, at σ1 receptors [7] (60 min, saline-treated control group), the “radioactivity in the blood, controls” value was determined as 0.38 ± 0.09 %ID / g. In addition, at σ1 receptors [7] (mouse, in vivo, 0.5 h), the “Non-Specific binding Whole Brain, 30 min” value is 0.89 %ID /g and the “Specific binding Whole Brain, 30 min” value is 4.90 %ID /g. Also, on σ1 receptors [7] (mouse, in vivo, 1 h), the “Non-Specific binding Whole Brain, 60 min” value is listed as 0.60 %ID /g and the “Specific binding Whole Brain, 60 min” value was 5.38 %ID /g. At σ1 receptors [7] (mouse, in vivo, 4 h), the “Non-Specific binding Whole Brain, 240 min” value worked out at 0.34 %ID /g and the “Specific binding Whole Brain, 240 min” value came out at 4.14 %ID /g. At σ1 receptors [7] (ratio of %ID /g values), the “Specific / Non-Specific Whole Brain, 30 min” value was 5.5; the “Specific / Non-Specific Whole Brain, 60 min” value was 9.0; the “Specific / Non-Specific Whole Brain, 240 min” value was 12. Further, on σ1 receptors [7] (ratio of %ID /g values, listed as [^125I]-E-IA-BF-PIPZE), the “Specific / Non-Specific Whole Brain, 240 min” value is recorded as 12.2.
